Bioassay records from PubChem.
Efflux pump inh = inhibitors of Candida efflux pumps in yeast, primary screen, S. cerevisiae, Nile Red, multiplex; S. cerevisiae Candida pump triplex; inhibition, % at 10 µM; 330,000 tested, 0.44% active;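 active means plate passing quality check with inhibition over a set limit, or well fluorescence over plate mean plus 4 SD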;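 further: Nile Red retained in pooled yeast measured as flow cytometry median fluorescence; 0% = buffer negative control and 100% = Enniatin B positive control; higher means more Nile Red kept so more efflux inhibition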
T cruzi inh = inhibitors of intracellular T. cruzi growth, primary screen, luminescence, NIH3T3 host cells. inhibition, % (no concentration beside the values). 300,000 tested, 1.4% active. AID 1885, 2009. T. cruzi beta-gal in NIH3T3, 90 h;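 active means mean inhibition across valid replicates above about 55%, limit read from the data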;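 further: signal also drops with host cell toxicity which is not excluded here; 0% = plate median of DMSO wells and 100% = zero luminescence signal; higher percent means less beta-gal luminescence so fewer parasites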
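Read-out: Parasite load inhibition, % | Test system: Mouse NIH/3T3 fibroblasts infected with β-gal-expressing T. cruzi Tulahuen C4 | Amount: 5,000 cells/well | Medium: DMEM, 2% fetal bovine serum | Signal: GalScreen β-gal luminescence, detergent lysis, 60 min | Timing: 3 h attach, ≥90 h co-culture | Also added: Tulahuen C4 trypomastigotes, 5000/well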
Beta cell apopt = inhibitors of cytokine-induced beta cell apoptosis, primary screen, luminescence | INS-1E cytokine-induced death, ATP luminescence, 48 h; percent of positive-control rescue, neutral wells zero | 300,000 tested, 0.8% active | protection from apoptosis, % (no concentration beside the values);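 active means Every replicate reaches about 75%, or at least half do and their mean reaches it too, limit read from the data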;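 further: 0% = cytokine-treated negative control wells and 100% = positive control rescue; higher means more ATP so stronger rescue from cytokine killing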
WT yeast gro inh = growth inhibition of WT strain, primary screen, mitochondrial fusion inhibitor project, WT and mutant strains, chemical genetic | mitochondrial fusion phenotypic screen | 190,000 tested, 2.1% active | inhibition, % at 10 µM; in the data active means inhibition above about 58%; tested in S. cerevisiae
CSC inhib = cancer stem cell viability inhibitors, primary screen, luminescence | AID 2717, 2010 | inhibition, % at 7.5 µM | 300,000 tested, 1.1% active | cancer stem cell-like cells viability; in the data active means inhibition above about 75%; tested in HMLE shEcad cells
Mot1-301 SUMO = yeast Mot1-301 growth rescue at high temperature, primary screen, SUMOylation pathway inhibitor project, S. cerevisiae, ATP luminescence, 38.5C. growth rescue, % at 18.8 µM. S. cerevisiae Mot1-301 growth rescue; percent above DMSO median, 100 means doubled. 320,000 tested, 1% active;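 active means every valid replicate shows activation above 250% relative to neutral control wells; inactive means the rest, any valid replicate at or below 250%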;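 further: OY570 slx delta 5 strain wells were the positive control but not used for scaling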
* marks the source's active call; other numbers are inactive results; . = no result shown. Hits are enriched below; roughly 4.8% of the tested compounds scored in any of these assays.

SMILES	Efflux pump inh	T cruzi inh	Beta cell apopt	WT yeast gro inh	CSC inhib	Mot1-301 SUMO
CCC/C=C(\CCC)C(NS(=O)(=O)c1ccc(C(F)(F)F)cc1)c1ccccc1 (configuration not stated)	0	40	53	55	102*	220
CC(C)[C@H](N)C(=O)NC[C@H]1CC[C@H](C(=O)N[C@@H](Cc2ccccc2)C(=O)O)CC1	0	1	-1	.	10	256
CC(C)C(=O)N1CCN(c2nc(-c3ccc(Cl)cc3)cs2)CC1	0	-8	4	27	17	-21
Cc1c(NC(=O)c2ccc(-c3ccc([N+](=O)[O-])cc3Cl)o2)c(=O)n(-c2ccccc2)n1C	0	56*	17	9	-6	-6
O=C(COC(=O)c1ccc(Cl)cc1Cl)Nc1cccc(S(=O)(=O)NC2=NCCC2)c1	0	.	-5	.	-10	4
CC1CCCC(NC(=S)NC(=O)c2cncc(Br)c2)C1C (configuration not stated)	0	-28	9	62*	-1	-6
CCCCOc1ccc(C(=O)N2CCN(c3ncccn3)CC2)cc1	0	-4	-1	.	7	8
O=C(Nc1ccccc1)C1C(c2ccccc2)C1(Cl)Cl (configuration not stated)	0	-5	6	.	-4	6
Cc1ccc(NCc2ccc(O)c3ncccc23)cc1	0	2	2	-16	18	-3
CC(=C\c1ccccc1)/C=C1/SC(=S)N(CCC(=O)Nc2ccccn2)C1=O	0.7*	14	-1	-7	22	0
CCN(Cc1ccncc1)C(=O)c1cc(COc2c(C)cccc2C)on1	0	57*	-2	.	27	3
COc1ccc(OC)c(S(=O)(=O)Nc2ccc(O)c3ccccc23)c1	0	12	103*	62*	20	-14
C/C(=N\NC(=O)C(N)=O)c1cccc(C(F)(F)F)c1	0	-3	.	6	-10	256
CCOC(=O)c1ccc(NC(=O)Nc2ccc(Cl)cn2)cc1	0	16	2	-17	.	-9
Cc1ccc(-c2csc(-c3c[nH]c4ccccc34)n2)c(C)c1	0	21	1	17	99*	-9
O=C(CN1C(=O)S/C(=C\C=C\c2ccccc2)C1=O)Nc1ccccc1C(=O)O	0	-3	1	.	22	2
O=C(c1cc2nc(-c3ccc(F)cc3)cc(C(F)(F)F)n2n1)N1CCCCC1c1cccnc1 (configuration not stated)	0	95*	55	8	1	-7
Cc1ccc2c(c1)N(C(=O)CCC(=O)O)CCO2	0	-20	-7	-2	-7	-12
CCCC[n+]1c(-c2ccc(Cl)cc2Cl)csc1Nc1ccccc1	-4	2	-2	68*	52	-8
C=CCn1c(Cc2cccs2)nnc1SCC(=O)NCc1ccco1	0	-11	7	2	-10	57
CCOC(=O)N1CCN(C(=O)C2CCN(C(=O)c3ccc(C(C)(C)C)cc3)CC2)CC1	0	-3	2	.	-13	17
Cc1sc2nc3c4ccccc4c(NCc4ccco4)nn3c(=O)c2c1C	0	.	2	63*	.	165
O=C(COC(=O)c1cc(-c2ccco2)nc2ccccc12)NCc1ccccc1	0	-10	-11	-1	0	1
CCc1ccc(NC(=O)C2CC=CCC2C(=O)O)cc1 (configuration not stated)	0	-18	3	3	-5	-9
Cc1cccc(Nc2c([N+](=O)[O-])cc(C(=O)N3CC(=O)Nc4ccccc43)cc2[N+](=O)[O-])c1	0	84*	4	-17	-16	.
Cc1c(-c2nc(N)nc(Nc3ccc(F)cc3)n2)oc2ccccc12	0	62*	.	1	21	-9
Clc1ccccc1/C=C/C=N/Nc1nc(N2CCOCC2)nc(N2CCOCC2)n1	0	25	5	20	-9	.
CC(=O)N1CCOc2ccc(S(=O)(=O)NCC3CCC(C(=O)Nc4ccc(C)cn4)CC3)cc21 (configuration not stated)	0	-2	20	.	-13	-2
O=C(CNC(=O)c1ccc(Cl)cc1Cl)OCCCn1c(=O)[nH]c2ccccc21	0	-2	0	.	-4	14
O=C(NCCCc1ccccn1)C1CCC(=O)N(Cc2cccc(F)c2)C1 (configuration not stated)	0	5	-9	.	-6	-2
